Activity calls are given as the source filed them. The rule behind the calls is not given here.
Molecular target: Metabotropic glutamate receptor 6 (Homo sapiens) (UniProt O15303)
Experiment: glutamate potency shift at mGlu6 – cell-based, HEK293A, Galpha15, calcium mobilization, selectivity assay for mGlu5 silent allosteric modulator project (AID 652205)
Details: HEK293A hmGlu6+Galpha15, Fluo4 calcium mobilization, glutamate CRC; at 10 µM
In short: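 Buffer or medium – HBSS with 2.5 mM probenecid and 20 mM HEPES, pH 7.4 · Test system – human mGlu6 plus Galpha15 in HEK293 cells · Dosing – single test compound dose of 10 µM, 1% DMSO · Times – dye loading 60 min, 37 °C, compound at 20 s · Technique – Fluo-4 calcium mobilization fluorescence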

Metabotropic glutamate receptor 6 (Homo sapiens), sequence (O15303 whole entry, looked up): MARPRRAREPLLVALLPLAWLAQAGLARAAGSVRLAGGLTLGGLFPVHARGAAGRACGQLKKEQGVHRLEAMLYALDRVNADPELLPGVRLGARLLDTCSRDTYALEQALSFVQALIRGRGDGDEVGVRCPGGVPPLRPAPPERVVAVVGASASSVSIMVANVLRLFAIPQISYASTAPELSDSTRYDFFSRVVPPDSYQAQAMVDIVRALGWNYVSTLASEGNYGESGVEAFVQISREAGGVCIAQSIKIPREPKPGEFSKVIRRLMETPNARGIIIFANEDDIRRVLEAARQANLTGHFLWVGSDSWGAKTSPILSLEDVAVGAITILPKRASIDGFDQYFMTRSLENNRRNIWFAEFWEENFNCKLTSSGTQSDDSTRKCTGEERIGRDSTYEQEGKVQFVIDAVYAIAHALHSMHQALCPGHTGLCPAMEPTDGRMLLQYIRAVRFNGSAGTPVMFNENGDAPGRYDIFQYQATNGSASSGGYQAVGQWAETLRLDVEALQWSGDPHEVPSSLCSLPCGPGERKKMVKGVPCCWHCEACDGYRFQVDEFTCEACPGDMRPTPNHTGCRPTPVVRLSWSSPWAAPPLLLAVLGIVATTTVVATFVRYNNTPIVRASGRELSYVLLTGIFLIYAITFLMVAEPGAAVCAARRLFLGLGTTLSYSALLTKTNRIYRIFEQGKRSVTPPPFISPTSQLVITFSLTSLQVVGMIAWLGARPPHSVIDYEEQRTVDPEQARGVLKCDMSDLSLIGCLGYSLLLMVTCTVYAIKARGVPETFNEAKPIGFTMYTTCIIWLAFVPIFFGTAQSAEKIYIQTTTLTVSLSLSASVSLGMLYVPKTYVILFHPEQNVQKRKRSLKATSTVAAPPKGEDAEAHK

With O=C(c1ccc(C#Cc2cccc(F)c2)cn1)N1CC2CC2C1 (stereo unspecified) the glutamate EC50 fold shift was 0.859 (inactive).

— PubChem BioAssay AID652205 (Vanderbilt Specialized Chemistry Center, 2013)
